In ChEMBL document CHEMBL4390691, “Discovery of 1,3-dihydro-2H-imidazo[4,5-c]quinolin-2-ones based novel, potent and PI3Kδ selective inhibitors” (Bioorg Med Chem Lett, 2019):
Values belong to the molecule of their own block, whether it stands above or below them. Active and inactive are the calls of the source. The rule behind the calls is not given here.

Tests used:
Mus musculus = assay: Antiarthritic activity in complete Freund's adjuvant-induced DBA1/J mouse arthritis model assessed as inhibition in clinical arthritis score at 60 mg/kg, po administered for 14 days relative to control; type: functional, organism-based; conditions: in the assay text read “4 weeks” for “14 days”
Procedure, shortened: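 Male DBA1j mice had arthritis induced with a collagen mixture and were enrolled once clinical signs appeared. Animals were split into four groups of eight: vehicle, a positive control and two doses of test compound. Treatment ran four weeks. The read-out was percentage inhibition of clinical arthritis score versus the vehicle group.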

[1] = Oral bioavailability in C57BL/6J mouse at 3 mg/kg measured up to 30 hrs by LC-MS/MS analysis; type: ADME, organism-based; conditions: in vivo
Procedure, shortened: (§1)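 Male C57BL/6J mice (n = 6) received single doses of 3 mg/kg po or 1 mg/kg iv. Plasma concentrations were measured by LC-MS. Values are mean ± SD. Oral bioavailability (%F) was calculated from the ratio to iv AUC.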

[2] = Toxicity in DBA1/J mouse assessed as reduction in body weight at 60 mg/kg, po […] measured thrice per week; type: organism-based; conditions: in vivo, 336 h
[3] = AUC (0 to infinity) in C57BL/6J mouse 3 mg/kg, po measured up to 30 hrs by LC-MS/MS analysis; type: ADME, organism-based; design: dose 3 mg/kg, route oral, time infinity; conditions: in vivo
Procedure, shortened: (§2)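 Single-dose PK in male C57BL/6J mice (n = 6), dosed 1 mg/kg iv or 3 mg/kg orally. Plasma drug levels were measured by LC-MS, and PK parameters (Tmax, Cmax, t1/2, Cl, AUC, %F) were derived. Values are given as mean ± SD. Oral bioavailability was calculated against the iv AUC.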

[4] = AUC (0 to infinity) in C57BL/6J mouse 1 mg/kg, iv measured up to 30 hrs by LC-MS/MS analysis; type: ADME, organism-based; design: dose 1 mg/kg, time infinity, route intravenous; conditions: in vivo; procedure, shortened: as §2
[5] = Cmax in C57BL/6J mouse at 3 mg/kg, po measured up to 30 hrs by LC-MS/MS analysis; type: ADME, organism-based; design: dose 3 mg/kg, route oral; conditions: in vivo; procedure, shortened: as §1
[6] = Clearance in C57BL/6J mouse at 1 mg/kg, iv measured up to 30 hrs by LC-MS/MS analysis; type: ADME, organism-based; conditions: in vivo; procedure, shortened: as §1
[7] = Half life in C57BL/6J mouse at 3 mg/kg, po measured up to 30 hrs by LC-MS/MS analysis; type: ADME, organism-based; conditions: in vivo; procedure, shortened: as §1
[8] = Tmax in C57BL/6J mouse at 3 mg/kg, po measured up to 30 hrs by LC-MS/MS analysis; type: ADME, organism-based; conditions: in vivo; procedure, shortened: as §1
[9] = target: T1, Phosphatidylinositol 4,5-bisphosphate 3-kinase catalytic subunit delta isoform (Homo sapiens, UniProt O00329); assay: Inhibition of human PI3Kdelta using PIP2 as substrate after 1 hr
T1 sequence (O00329 whole entry): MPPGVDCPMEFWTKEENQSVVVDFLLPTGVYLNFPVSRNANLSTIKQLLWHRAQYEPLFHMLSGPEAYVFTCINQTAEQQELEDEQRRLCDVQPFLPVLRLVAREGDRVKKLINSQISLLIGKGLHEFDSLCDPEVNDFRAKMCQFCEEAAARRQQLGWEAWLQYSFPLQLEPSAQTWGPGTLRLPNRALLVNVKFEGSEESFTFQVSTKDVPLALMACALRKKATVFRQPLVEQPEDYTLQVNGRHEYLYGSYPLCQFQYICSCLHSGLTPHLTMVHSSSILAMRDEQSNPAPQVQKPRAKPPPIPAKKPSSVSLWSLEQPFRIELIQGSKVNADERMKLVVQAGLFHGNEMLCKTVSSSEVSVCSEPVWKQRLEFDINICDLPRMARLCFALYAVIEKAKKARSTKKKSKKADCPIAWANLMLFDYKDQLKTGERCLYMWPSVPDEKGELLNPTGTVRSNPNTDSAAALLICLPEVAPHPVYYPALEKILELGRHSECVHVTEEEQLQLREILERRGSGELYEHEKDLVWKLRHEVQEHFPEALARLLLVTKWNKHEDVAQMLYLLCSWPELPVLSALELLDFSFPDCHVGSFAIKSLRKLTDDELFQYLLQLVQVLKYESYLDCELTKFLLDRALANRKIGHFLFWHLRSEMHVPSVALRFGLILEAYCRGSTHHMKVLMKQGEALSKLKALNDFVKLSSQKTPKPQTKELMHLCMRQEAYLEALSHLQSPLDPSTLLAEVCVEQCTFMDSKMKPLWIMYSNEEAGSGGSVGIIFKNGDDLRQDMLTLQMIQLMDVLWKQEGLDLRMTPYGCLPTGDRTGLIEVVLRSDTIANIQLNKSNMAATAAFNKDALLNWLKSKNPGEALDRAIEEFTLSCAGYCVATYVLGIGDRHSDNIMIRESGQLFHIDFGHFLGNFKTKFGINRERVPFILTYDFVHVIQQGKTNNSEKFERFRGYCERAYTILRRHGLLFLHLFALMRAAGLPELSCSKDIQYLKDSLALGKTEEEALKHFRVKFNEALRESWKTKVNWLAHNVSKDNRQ

[10] = target: Serine/threonine-protein kinase mTOR (Homo sapiens, UniProt P42345); assay: Inhibition of mTOR (unknown origin) assessed as reduction in p70S6K phosphorylation
[11] = target: Phosphatidylinositol 4,5-bisphosphate 3-kinase catalytic subunit gamma isoform (Homo sapiens, UniProt P48736); assay: Inhibition of human PI3Kgamma using PIP2 as substrate after 1 hr
Sequence of Phosphatidylinositol 4,5-bisphosphate 3-kinase catalytic subunit gamma isoform (P48736 whole entry, canonical isoform): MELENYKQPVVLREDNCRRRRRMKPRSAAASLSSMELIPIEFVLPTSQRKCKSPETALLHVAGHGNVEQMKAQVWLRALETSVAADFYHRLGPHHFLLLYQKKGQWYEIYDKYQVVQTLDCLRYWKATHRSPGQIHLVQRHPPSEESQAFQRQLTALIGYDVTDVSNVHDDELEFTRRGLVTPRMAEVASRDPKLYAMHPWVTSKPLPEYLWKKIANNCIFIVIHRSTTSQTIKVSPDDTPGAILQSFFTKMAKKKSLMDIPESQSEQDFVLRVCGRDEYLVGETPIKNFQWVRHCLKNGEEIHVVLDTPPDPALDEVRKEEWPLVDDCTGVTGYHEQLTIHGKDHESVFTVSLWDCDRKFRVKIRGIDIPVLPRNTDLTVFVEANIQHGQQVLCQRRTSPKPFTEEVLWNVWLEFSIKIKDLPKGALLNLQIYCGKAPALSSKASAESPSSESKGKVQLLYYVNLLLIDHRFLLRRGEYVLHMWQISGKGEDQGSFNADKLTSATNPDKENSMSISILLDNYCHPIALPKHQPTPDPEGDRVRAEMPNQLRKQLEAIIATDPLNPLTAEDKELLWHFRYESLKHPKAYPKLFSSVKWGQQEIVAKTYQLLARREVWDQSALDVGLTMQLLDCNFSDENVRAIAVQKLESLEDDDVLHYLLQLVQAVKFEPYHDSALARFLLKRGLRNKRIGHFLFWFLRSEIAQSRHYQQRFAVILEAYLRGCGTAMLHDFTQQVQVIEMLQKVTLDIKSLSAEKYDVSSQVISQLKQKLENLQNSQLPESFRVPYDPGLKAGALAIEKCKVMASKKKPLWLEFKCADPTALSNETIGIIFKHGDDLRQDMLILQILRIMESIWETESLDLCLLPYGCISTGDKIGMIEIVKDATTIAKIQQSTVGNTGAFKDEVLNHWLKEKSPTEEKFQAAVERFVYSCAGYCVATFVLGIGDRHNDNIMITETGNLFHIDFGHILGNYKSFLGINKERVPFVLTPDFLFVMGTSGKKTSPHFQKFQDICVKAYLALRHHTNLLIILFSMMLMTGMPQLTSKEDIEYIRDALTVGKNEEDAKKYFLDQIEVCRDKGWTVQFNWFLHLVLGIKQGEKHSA

[12] = target: Phosphatidylinositol 4,5-bisphosphate 3-kinase catalytic subunit beta isoform (Homo sapiens, UniProt P42338); assay: Inhibition of human PI3Kbeta using PIP2 as substrate after 1 hr
Sequence of Phosphatidylinositol 4,5-bisphosphate 3-kinase catalytic subunit beta isoform (P42338 whole entry, canonical isoform): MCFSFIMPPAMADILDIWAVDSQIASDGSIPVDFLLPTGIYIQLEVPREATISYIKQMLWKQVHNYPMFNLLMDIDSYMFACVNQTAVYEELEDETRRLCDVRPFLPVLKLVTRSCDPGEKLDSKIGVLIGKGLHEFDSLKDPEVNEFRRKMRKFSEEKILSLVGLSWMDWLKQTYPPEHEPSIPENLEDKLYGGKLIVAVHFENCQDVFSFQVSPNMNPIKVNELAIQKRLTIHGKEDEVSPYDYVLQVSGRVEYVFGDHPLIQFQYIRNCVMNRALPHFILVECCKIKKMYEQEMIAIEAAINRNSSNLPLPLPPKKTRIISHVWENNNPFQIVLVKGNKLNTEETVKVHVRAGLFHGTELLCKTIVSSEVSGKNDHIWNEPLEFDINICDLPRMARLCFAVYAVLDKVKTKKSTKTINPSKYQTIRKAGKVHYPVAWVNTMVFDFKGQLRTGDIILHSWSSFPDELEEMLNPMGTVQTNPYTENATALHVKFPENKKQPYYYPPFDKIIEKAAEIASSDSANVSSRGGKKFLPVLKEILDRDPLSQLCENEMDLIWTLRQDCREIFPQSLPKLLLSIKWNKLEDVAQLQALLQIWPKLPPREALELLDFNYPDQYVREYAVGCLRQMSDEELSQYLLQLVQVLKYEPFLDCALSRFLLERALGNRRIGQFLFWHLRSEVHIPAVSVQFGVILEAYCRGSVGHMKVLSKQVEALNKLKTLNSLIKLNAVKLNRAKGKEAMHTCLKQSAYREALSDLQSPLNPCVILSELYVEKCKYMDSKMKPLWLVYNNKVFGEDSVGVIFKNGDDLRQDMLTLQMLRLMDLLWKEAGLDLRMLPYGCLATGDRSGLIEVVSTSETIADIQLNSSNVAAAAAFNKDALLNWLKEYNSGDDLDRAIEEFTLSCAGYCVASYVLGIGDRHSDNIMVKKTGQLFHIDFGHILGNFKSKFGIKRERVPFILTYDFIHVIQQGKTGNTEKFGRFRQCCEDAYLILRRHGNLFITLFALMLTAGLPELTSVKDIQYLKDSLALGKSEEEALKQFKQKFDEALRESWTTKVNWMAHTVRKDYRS

[13] = target: Phosphatidylinositol 4,5-bisphosphate 3-kinase catalytic subunit alpha isoform (Homo sapiens, UniProt P42336); assay: Inhibition of human PI3Kalpha using PIP2 as substrate after 1 hr
Sequence of Phosphatidylinositol 4,5-bisphosphate 3-kinase catalytic subunit alpha isoform (P42336 whole entry, looked up, canonical isoform): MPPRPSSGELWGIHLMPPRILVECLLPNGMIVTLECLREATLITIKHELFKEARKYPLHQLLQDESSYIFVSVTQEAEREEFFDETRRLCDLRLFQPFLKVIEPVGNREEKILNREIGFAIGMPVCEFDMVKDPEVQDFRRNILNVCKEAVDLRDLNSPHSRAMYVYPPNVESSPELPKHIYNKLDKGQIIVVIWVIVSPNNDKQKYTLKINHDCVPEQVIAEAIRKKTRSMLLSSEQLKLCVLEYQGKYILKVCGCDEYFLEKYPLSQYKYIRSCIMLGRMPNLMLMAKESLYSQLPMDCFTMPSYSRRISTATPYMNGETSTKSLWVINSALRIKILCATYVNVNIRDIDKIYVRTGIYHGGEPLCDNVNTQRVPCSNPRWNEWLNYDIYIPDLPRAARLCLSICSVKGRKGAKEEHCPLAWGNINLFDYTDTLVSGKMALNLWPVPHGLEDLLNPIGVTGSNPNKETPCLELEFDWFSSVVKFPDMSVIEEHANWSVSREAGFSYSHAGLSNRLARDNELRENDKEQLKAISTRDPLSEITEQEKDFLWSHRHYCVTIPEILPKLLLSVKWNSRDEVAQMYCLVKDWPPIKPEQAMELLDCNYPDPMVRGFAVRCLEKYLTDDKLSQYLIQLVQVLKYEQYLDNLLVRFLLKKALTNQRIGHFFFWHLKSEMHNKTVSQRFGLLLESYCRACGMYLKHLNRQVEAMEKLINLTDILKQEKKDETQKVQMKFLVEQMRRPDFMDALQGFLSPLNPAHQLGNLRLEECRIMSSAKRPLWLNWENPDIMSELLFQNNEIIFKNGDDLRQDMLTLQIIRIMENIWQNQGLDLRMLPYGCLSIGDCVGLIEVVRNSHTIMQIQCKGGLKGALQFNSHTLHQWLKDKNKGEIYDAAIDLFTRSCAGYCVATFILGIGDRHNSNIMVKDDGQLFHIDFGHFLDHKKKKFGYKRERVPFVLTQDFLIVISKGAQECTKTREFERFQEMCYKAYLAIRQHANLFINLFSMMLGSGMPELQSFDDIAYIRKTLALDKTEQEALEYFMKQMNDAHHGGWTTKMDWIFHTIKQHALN

TMD8 = assay: Antiproliferative activity against human TMD8 cells; type: functional, cell-based

Compound: Cc1ccc(Cn2c(=O)n(C)c3c4cc(-c5cnc6ccccc6c5)ccc4ncc32)cc1
IC50 [9]: 18.4 nM

Compound: COc1ccc(Cn2c(=O)n(C)c3c4cc(-c5ccc(OC)nc5)ccc4ncc32)cc1
IC50 [9]: 11.4 nM

Compound: COc1ccc(Cn2c(=O)n(C)c3c4cc(-c5ccccc5)ccc4ncc32)cc1
IC50 [9]: 29.4 nM

More lines, main results first:

bioavailability [1]: 37.8%
AUC [3]: 244 ng·h/mL
AUC [4]: 215 ng·h/mL
Cmax [5]: 274 ng/mL
clearance [6]: 72.5 mL/min/kg
half-life [7]: 1.88 h
Tmax [8]: 0.21 h
Compound: Cn1c(=O)n(-c2ccc(C(C)(C)C#N)cc2)c2c3cc(-c4cnc5ccccc5c4)ccc3ncc21 [DACTOLISIB]
inhibition (Mus musculus): Active
Activity [2]: Toxic

IC50 [9]: 20 nM
Compound: COc1ccc(Cn2c(=O)n(C)c3c4cc(-c5cccnc5)ccc4ncc32)cc1

IC50 [10]: 580 nM
IC50 [11]: 42 nM
IC50 [9]: 4.1 nM
IC50 [12]: 241 nM
IC50 [13]: 289 nM
Compound: COc1ccc(Cn2c(=O)n(C)c3cnc4ccc(-c5cnc(OC)c(NS(C)(=O)=O)c5)cc4c32)cc1

IC50 [10]: > 1000 nM
Compound: CC[C@H](Nc1ncnc2[nH]cnc12)c1nc2cccc(F)c2c(=O)n1-c1ccccc1 [IDELALISIB]
IC50 (TMD8): 795 nM
